A selection: hits, their analogues and other compounds. The true share with any hit is near 1.3%.
Casp6 inh – caspase-6 (human) enzyme inhibition | inhibition, % at 12.5 µM | actives 0.53% (n = 350,000) | AID 686996 | purified caspase-6, Z-VEID-R110 cleavage fluorescence | P55212;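 active = mean inhibition across replicates at least about 35%, with every replicate also reaching that limit, limit read from the data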
LEDGF integ inh – blocks HIV-1 LEDGF/p75-dependent DNA integration; TR-FRET IN-LEDGF/p75 DNA integration, Eu/Cy5; inhibition, % at 3.7 µM; actives 0.64% (n = 370,000); AID 743269;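 active = inhibition above the screen-wide mean plus 3 SD, cut at about 13% in these data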;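 note: signal is the Cy5 over europium emission ratio at 671 and 618 nm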
NSD2 inh – NSD2 (human) methyltransferase inhibition | O96028 | NSD2 peptide methylation, AlphaScreen, 120 min | inhibition, % at 12.5 µM | actives 0.54% (n = 310,000) | AID 743445; in the data active = inhibition above about 50%
Target sequence (O96028 whole entry, looked up): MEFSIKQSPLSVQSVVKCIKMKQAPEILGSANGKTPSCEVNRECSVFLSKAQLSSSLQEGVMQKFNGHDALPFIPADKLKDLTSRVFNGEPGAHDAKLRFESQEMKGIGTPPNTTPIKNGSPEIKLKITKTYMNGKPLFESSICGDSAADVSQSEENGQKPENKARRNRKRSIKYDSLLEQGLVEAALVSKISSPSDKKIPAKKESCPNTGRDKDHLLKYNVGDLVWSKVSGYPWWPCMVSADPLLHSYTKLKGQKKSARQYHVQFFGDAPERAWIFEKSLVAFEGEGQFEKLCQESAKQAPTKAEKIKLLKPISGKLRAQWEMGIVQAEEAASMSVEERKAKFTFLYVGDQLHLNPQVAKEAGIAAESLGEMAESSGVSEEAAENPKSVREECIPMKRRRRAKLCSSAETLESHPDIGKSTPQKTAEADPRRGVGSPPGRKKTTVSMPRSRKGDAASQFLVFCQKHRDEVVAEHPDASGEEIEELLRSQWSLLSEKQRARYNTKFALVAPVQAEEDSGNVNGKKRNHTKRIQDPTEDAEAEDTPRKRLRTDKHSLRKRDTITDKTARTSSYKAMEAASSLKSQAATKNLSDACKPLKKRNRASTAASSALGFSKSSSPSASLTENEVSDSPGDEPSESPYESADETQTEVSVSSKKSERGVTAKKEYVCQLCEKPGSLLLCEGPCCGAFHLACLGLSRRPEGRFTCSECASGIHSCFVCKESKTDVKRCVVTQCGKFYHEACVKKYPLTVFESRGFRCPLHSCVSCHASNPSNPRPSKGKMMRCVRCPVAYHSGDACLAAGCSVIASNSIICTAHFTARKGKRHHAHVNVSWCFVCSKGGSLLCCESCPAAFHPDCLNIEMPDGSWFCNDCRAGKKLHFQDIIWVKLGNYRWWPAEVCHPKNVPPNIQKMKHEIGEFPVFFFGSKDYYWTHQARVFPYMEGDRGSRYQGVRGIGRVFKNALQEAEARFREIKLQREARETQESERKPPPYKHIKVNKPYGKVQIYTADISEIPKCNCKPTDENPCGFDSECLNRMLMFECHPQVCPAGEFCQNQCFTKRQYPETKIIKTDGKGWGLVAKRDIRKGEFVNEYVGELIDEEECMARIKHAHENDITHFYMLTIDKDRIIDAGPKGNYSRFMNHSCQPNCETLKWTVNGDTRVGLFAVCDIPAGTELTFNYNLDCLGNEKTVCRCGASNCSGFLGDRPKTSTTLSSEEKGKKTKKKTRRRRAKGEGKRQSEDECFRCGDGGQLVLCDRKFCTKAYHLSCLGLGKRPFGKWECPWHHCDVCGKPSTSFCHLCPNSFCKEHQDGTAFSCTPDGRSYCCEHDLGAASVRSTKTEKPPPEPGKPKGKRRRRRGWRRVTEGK
TDP2 absorb – TDP2 (human) inhibition, absorbance primary screen. O95551. recombinant TDP2, T5PNP hydrolysis, p-nitrophenol absorbance 415 nm. inhibition, % at 12.8 µM. actives 0.34% (n = 370,000). AID 720702;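 active = inhibition above the mean of all tested compounds plus 3 SD, set per campaign, cut at about 25% in these data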
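Test system: human TDP2 enzyme; Input: 120 nM TDP2 per well; Buffer or medium: Mg2+-containing Tris-HCl buffer, pH 7.5; Reagent: 5 mM T5PNP; Dosing: 12.8 µM single point, 1% DMSO; Incubation: reaction 2 h, 37 °C; Detection: p-Nitrophenol epi absorbance; Read-out: % inhibition relative to enzyme-containing and enzyme-free wells; Replicates: single well per compound.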
UCH37 DUB inh – inhibitors of human deubiquitinating enzyme UCH37; Q9Y5K5; purified proteasome/UCH37, Ub-AMC cleavage fluorescence; inhibition, % (test concentration not listed); actives 0.33% (n = 330,000); AID 588478;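 active = mean inhibition over replicate wells above about 20%, limit read from the data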
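system = Proteasome-associated human UCH37 deubiquitinase | amount = 0.15 nM proteasome as dispensed | medium = pH 7.4 Tris-HCl (50 mM) with ovalbumin, ATP-MgCl2, DTT | incubation = 30 min preincubation with enzyme, 25 min cleavage at room temperature | detection = AMC fluorescence 355/460 nm | read-out basis = percent inhibition | controls = no-proteasome and no-compound wells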
IN multimer act – HIV-1 integrase multimerization activation, counter-screen | shares compounds with LEDGF integ inh | actives 17% (n = 2,000) | TR-FRET HIV-1 integrase multimerization, biochemical | activation, % at 7.7 µM; in the data active = activation above about 8.9%
TR-FRET interf – counter-screen for LEDGF/p75 integration inhibitors: TR-FRET optical interference; shares compounds with LEDGF integ inh; TR-FRET optical interference counterscreen, HIV-1 IN multimerization; inhibition, % at 7.7 µM; 2,000 tested, under 10 active;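 active = inhibition above the mean over all tested compounds plus 3 SD, which no compound reached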
LEDGF integ conf – LEDGF/p75-dependent HIV-1 integration inhibition, confirmation; inhibition, % at 3.7 µM; actives 36% (n = 2,000); shares compounds with LEDGF integ inh; TR-FRET LEDGF/p75-dependent HIV-1 integration, biochemical; in the data active = inhibition above about 14%
A number is an active result; n = inactive; x = not tested or not shown.

SMILES | Casp6 inh | LEDGF integ inh | NSD2 inh | TDP2 absorb | UCH37 DUB inh | IN multimer act | TR-FRET interf | LEDGF integ conf
NC(=O)/C(=C\c1ccc([N+](=O)[O-])o1)c1ccco1 | n | 22.1 | x | n | x | n | n | 27.9
COc1ccc(-n2c(N)c(C(=O)NCC3CCCO3)c3nc4ccccc4nc32)c(OC)c1 (configuration not stated) | x | 19 | n | 74 | n | n | n | n
O=C(NN=Cc1cccc([N+](=O)[O-])c1)c1ccc(COc2ccccc2-c2ccccc2)cc1 | x | x | x | x | n | x | x | x
CCOC(=O)c1ccc(N2N=C(C)/C(=C/C=C/c3ccco3)C2=O)cc1 | x | n | n | n | n | x | x | x
O=C(O)CCC(=O)N1N=C(c2ccco2)CC1c1cccs1 (configuration not stated) | n | n | n | n | x | x | x | x
CCOc1ccc2nc(N=Cc3c(C)[nH]n(-c4ccccc4)c3=O)sc2c1 | x | x | x | x | n | x | x | x
CCC(Sc1nc2ccccc2[nH]1)C(=O)Nc1cc(C)on1 (configuration not stated) | x | 29 | x | n | n | n | n | n
COc1ccc(NC(=O)CSc2nc(N)c(C#N)cc2C#N)cc1 | n | n | n | n | n | x | x | x
O=c1[nH]c2cc3c(cc2cc1CN(Cc1nnnn1CC1CCCO1)C1CCCCC1)OCO3 (configuration not stated) | x | 18.2 | n | n | n | n | n | n
CCCC(=O)N1CCCC1(C)C(=O)Nc1ccc2c(c1)CCN2C(C)=O (configuration not stated) | n | n | n | n | x | x | x | x
COc1cc(C2C3=C(COC3=O)Oc3cc4c(cc32)OCO4)cc(OC)c1O (configuration not stated) | n | 23 | n | n | x | n | n | n
Cc1cn([C@H]2C[C@H](O)[C@@H](CCC(=O)NCc3cccc4ccccc34)O2)c(=O)[nH]c1=O | n | 15 | x | n | x | n | n | n
COc1ccc(N=C2S/C(=C\c3ccc(N4CCOCC4)o3)C(=O)N2CCc2c[nH]c3ccccc23)cc1 | x | x | x | x | n | x | x | x
O=C(NN=Cc1ccc(Cl)cc1Cl)Nc1ccccc1 | x | x | x | x | n | x | x | x
Cc1ccc(NC(=O)CN(c2ccccc2F)S(C)(=O)=O)cc1 | n | 20.6 | n | n | n | n | n | n
O=Cc1cc(N=Nc2ccccc2Cl)ccc1O | n | 17.1 | x | n | n | n | n | 49.4
COc1ccc(C=NN=C2SCC(=O)N2Cc2ccccc2)cc1 | x | x | x | x | n | x | x | x
CC1(C(=O)NS(=O)(=O)C2CC2)CCN(C(=O)COc2ccc(Cl)cc2Cl)C1 (configuration not stated) | n | 14 | n | n | x | n | n | n
O=[N+]([O-])c1ccccc1NN=C1CC2CC=CC12 (configuration not stated) | x | x | x | x | n | x | x | x
O=C(NCc1ccco1)c1cc2ccc(O)cc2oc1=O | x | 30 | n | n | n | 20 | n | 19
COC(=O)c1cc(O)cc(OC)c1Oc1cc(C)cc(O)c1C(=O)O | 42.6 | 19.4 | x | n | n | 40.2 | n | 58.2
NC(=O)c1sc2nc(-c3ccco3)ccc2c1N | x | 40.7 | n | n | n | 12.6 | n | n
CC(c1ccccc1)N1C(=O)c2cccnc2C1=O (configuration not stated) | n | n | n | n | n | x | x | x
COC(=O)c1ccc(NC(=S)Nc2ccc(O)cc2)cc1 | n | n | n | n | n | x | x | x
CCn1cc(C(=O)NC(C)C)c(=O)c2cc(F)c(N3CCN(C(=O)c4ccco4)CC3)cc21 | n | n | n | n | n | x | x | x
SMILES | Casp6 inh | LEDGF integ inh | NSD2 inh | TDP2 absorb | UCH37 DUB inh | IN multimer act | TR-FRET interf | LEDGF integ conf
O=C(CSCc1ccccc1Br)NN=Cc1ccc2c(c1)OCO2 | x | x | x | x | n | x | x | x
O=C(Cc1cccs1)NN=Cc1ccc([N+](=O)[O-])s1 | x | x | x | x | n | x | x | x
Cc1nc2[nH]c(=S)[nH]c(=O)c2nc1C | n | n | n | n | n | x | x | x
O=C(NN=Cc1cc(Cl)cc(Cl)c1O)c1ccncc1 | x | x | x | x | n | x | x | x
CC(C)CC1=NN2C(=N)/C(=C\c3coc4ccccc4c3=O)C(=O)N=C2S1 | x | 25.7 | x | n | n | n | n | 23.5
O=C(CSc1nccc2ccccc12)N1CCN(c2ccccn2)CC1 | n | 14 | x | n | n | n | n | n
CC(=NNC(=O)C(=O)Nc1cc(Cl)ccc1Cl)c1ccncc1 | x | x | x | x | n | x | x | x
COc1cc(C=NNC(=O)c2cnn3c(C)cc(-c4ccccc4)nc23)ccc1O | x | x | x | x | n | x | x | x
ON=Cc1ccn(-c2ccc(Br)cc2)c1 | x | x | x | x | n | x | x | x
CC(=NNC(=O)COc1ccc(C#N)cc1)c1ccc(N2CCOCC2)cc1 | x | x | x | x | n | x | x | x
O=C(O)COc1ccccc1/C=C1\SC(=S)N(NC(=O)c2ccccc2O)C1=O | n | n | x | n | n | x | x | x
Nc1ccc(N2CCN(CCCCN3C(=O)C4CCCN4C3=O)CC2)cc1 (configuration not stated) | n | 22 | n | n | n | n | n | n
CN(C)CCn1nnnc1SCC1=C(C(=O)O)N2C(=O)[C@@H](NC(=O)Cc3csc(N)n3)[C@H]2SC1 | x | 24 | x | n | n | n | n | 19
Cc1nc2ccccc2nc1OCC(=O)Nc1ccccc1 | n | 16.8 | n | n | n | n | n | n
COc1ccc(-c2c(Cc3ccccc3)nc(NC(=O)c3ccccc3F)n2C)cc1 | x | 19.6 | x | n | x | n | n | 16.6
CC(C=CC(O)=C1C(=O)CNC1=O)=C[C@@H](C)C1OC2(C)OC(C(=O)C3O[C@@]32C)C1C (some centres not stated) | n | 22 | x | n | x | n | n | n
O=C(Cc1cccs1)NN=Cc1ccco1 | x | x | x | x | n | x | x | x
Cc1ccc(S(=O)(=O)c2nc(-c3ccco3)oc2SC(C)C)cc1 | n | 16.4 | n | n | n | n | n | n
C=CCn1cnc2c(NCc3ccccc3)ncnc21 | x | 89 | n | n | n | n | n | n
Cc1ccc2nc(N3C(=O)C(O)=C(C(=O)c4ccco4)C3c3cccs3)sc2c1 (configuration not stated) | x | n | n | n | n | x | x | x
O=c1ccc(=O)n(-c2ccccc2)[nH]1 | n | n | n | n | n | x | x | x
Cc1nc(Cl)c(C(=O)NCc2ccccc2)c(C)c1[N+](=O)[O-] | n | 20 | n | n | n | n | n | n
N#C/C(=C(/O)CSc1ccccn1)c1nc2ccccc2s1 | n | n | n | n | n | x | x | x
CCOc1ccccc1NC(=O)CN1CCC(NC(=O)c2ccccc2C)CC1 | n | 21 | n | n | n | n | n | n
CCCCCn1nc(C)c(C=NNC(=O)c2ccoc2C)c1C | x | x | x | x | n | x | x | x
SMILES | Casp6 inh | LEDGF integ inh | NSD2 inh | TDP2 absorb | UCH37 DUB inh | IN multimer act | TR-FRET interf | LEDGF integ conf
COC(=O)c1sc2nc(N)c(C#N)cc2c1N | x | 33.8 | n | n | n | n | n | n
Cc1ccc(C=NNC(=O)CCc2n[nH]c(=O)[nH]c2=O)o1 | x | x | x | x | n | x | x | x
O=C(Cc1cccs1)N/N=C/C=C/c1ccco1 | 38 | 17 | n | n | x | n | n | 31
CN(C)c1ccc(C=c2c3cc([N+](=O)[O-])ccc3n3c2cc(-c2ccccc2)[n+]3C)cc1 | n | n | n | n | x | x | x | x
CC(/C=C/c1ccco1)=NNC(=O)c1ccc(C)nc1 | x | x | x | x | n | x | x | x
Oc1ccc(Br)cc1-c1cc(-c2ccccc2Cl)[nH]n1 | n | 25 | x | n | n | n | n | n

From PubChem BioAssay
